PMC10925177 (bioRxiv, 2024)

How the values were obtained:
G9a = biological target: T1, G9a (Homo sapiens, UniProt Q96KQ7); assay: Western blot of G9a protein levels in cancer cells; assay type: cell-based
T1 sequence (Q96KQ7 1-1210): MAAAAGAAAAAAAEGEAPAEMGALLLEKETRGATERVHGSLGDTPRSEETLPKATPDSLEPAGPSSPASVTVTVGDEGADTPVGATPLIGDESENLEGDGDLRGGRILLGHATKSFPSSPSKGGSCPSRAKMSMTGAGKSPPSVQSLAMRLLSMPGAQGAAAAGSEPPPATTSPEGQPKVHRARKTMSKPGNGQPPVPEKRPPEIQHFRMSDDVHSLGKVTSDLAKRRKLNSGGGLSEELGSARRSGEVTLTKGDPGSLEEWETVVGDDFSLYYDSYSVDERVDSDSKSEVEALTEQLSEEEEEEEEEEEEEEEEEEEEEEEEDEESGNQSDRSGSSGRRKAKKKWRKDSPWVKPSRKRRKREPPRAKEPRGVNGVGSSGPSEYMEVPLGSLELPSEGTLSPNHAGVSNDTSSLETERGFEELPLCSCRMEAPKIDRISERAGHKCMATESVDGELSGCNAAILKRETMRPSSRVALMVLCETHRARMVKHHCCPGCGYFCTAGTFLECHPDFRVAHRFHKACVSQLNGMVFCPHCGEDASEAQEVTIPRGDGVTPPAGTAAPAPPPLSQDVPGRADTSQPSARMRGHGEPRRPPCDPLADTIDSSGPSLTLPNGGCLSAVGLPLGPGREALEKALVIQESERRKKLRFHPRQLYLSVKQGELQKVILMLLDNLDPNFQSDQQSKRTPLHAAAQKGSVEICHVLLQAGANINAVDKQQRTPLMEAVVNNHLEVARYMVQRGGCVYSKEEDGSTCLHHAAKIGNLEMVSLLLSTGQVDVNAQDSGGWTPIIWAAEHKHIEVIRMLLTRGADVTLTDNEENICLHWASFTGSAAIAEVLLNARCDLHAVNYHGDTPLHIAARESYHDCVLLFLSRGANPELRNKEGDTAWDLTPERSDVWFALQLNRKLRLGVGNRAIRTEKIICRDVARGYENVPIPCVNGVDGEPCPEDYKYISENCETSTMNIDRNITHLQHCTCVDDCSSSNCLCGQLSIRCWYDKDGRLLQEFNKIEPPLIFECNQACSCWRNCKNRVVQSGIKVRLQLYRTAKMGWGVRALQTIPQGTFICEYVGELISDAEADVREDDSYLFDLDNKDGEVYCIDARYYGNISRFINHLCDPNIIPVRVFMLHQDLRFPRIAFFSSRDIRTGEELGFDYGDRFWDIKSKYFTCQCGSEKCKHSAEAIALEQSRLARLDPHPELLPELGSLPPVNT
Outline: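 Cells (22Rv1, K562, H1299) were treated for 24 h at the indicated concentrations; 22Rv1 time courses were run at 3 μM. Cells were lysed in RIPA with protease inhibitors, and 10–30 μg of protein was resolved by SDS-PAGE and transferred to PVDF. Blots were probed overnight at 4 °C, with vinculin/β-actin as loading controls. Band intensity was normalised to DMSO, with n = 2 independent experiments (mean ± SD).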

SET7/9 = biological target: T2, SET7/9 (Homo sapiens, UniProt Q8WTS6); assay: Radioactive methyltransferase assay, SET7/9; assay type: biochemical; settings: 10 μM compound
T2 sequence (Q8WTS6 1-366): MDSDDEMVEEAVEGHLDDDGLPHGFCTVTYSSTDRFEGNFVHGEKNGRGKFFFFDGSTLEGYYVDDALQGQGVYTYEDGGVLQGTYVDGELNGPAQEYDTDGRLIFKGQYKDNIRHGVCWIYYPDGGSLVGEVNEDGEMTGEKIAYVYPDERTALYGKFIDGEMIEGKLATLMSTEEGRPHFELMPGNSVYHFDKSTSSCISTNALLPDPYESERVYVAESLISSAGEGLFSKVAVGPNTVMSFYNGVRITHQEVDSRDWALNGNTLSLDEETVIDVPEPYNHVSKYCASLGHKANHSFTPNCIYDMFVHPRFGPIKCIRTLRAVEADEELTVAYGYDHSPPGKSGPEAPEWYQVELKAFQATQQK
Outline: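 The selectivity screen covered 21 protein methyltransferases in radioisotope-based MT HotSpot methyltransferase assays run by a contract laboratory. Test compound was at 10 μM. Each assay was run in duplicate and reported as mean ± SD of the two replicates.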

COc1cc2c(NC3CCN(CCCC(=O)NCCCCCCCCCCCC(=O)N[C@H](C(=O)N4C[C@H](O)C[C@H]4C(=O)NCc4ccc(-c5scnc5C)cc4)C(C)(C)C)CC3)nc(N3CCC(F)(F)CC3)nc2cc1OCCCN1CCCC1 [Compound 10, (2S,4R)-1-((S)-2-(12-(4-(4-((2-(4,4-difluoropiperidin-1-yl)-6-methoxy-7-(3-(pyrrolidin-1-yl)propoxy)quinazolin-4-yl)amino)piperidin-1-yl)butanamido)dodecanamido)-3,3-dimethylbutanoyl)-4-hydroxy-N-(4-(4-methylthiazol-5-yl)benzyl)pyrrolidine-2-carboxamide]
G9a degradation, in words (G9a; 22Rv1 cells, 1 μM, 24 h, WB (Figure 3A)): potently induced degradation | duration of G9a degradation effect (G9a; 22Rv1 cells, 3 μM): up to 48 h | time at which G9a degradation was first observed (G9a; 22Rv1 cells, 3 μM): 4 h | time to complete G9a degradation (G9a; 22Rv1 cells, 3 μM): around 24 h | G9a degradation, in words (G9a; H1299 cells, 3 μM, 24 h, WB): degraded | G9a degradation, in words (G9a; K562 cells, 3 μM, 24 h, WB): induced G9a and GLP degradation | DC50 (G9a; read-out: half-maximal degradation concentration (DC50) for G9a, 22Rv1 cells, 24 h, WB): 274 ± 2 nM | inhibition of SET7/9 (SET7/9): moderately inhibited
